From ChEMBL document CHEMBL1154067, “Antiviral and cytotoxic activities of aminoarylazo compounds and aryltriazene derivatives” (Bioorg Med Chem, 2009)
Active and inactive are the calls of the source. How the calls were made is not given here.

How the values were obtained:
[1] = tested on: Vesicular stomatitis virus; test: Antiviral activity against Vesicular stomatitis virus after 2 days by plaque reduction assay; type: functional, organism-based
[2] = tested on: Respiratory syncytial virus; test: Antiviral activity against Respiratory syncytial virus A2 infected in Vero-76 cells after 5 days by plaque reduction assay; type: functional, organism-based; conditions: human respiratory syncytial virus, A2, Vero 76, 120 h
[3] = tested on: Poliovirus 1; test: Antiviral activity against Human poliovirus 1 strain Sabin after 2 days by plaque reduction assay; type: functional; conditions: Enterovirus C, 48 h
[4] = tested on: Mammalian orthoreovirus 1; test: Antiviral activity against Reovirus-1 infected in BHK-21 cells assessed as inhibition of virus-induced cytopathicity after 3 to 4 days by MTT assay; type: functional, organism-based; conditions: Mammalian orthoreovirus 1, BHK-21
Outline: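 BHK-21 cells seeded at 5 × 10^4 cells/well, grown overnight to confluent monolayers at 37 °C in 5% CO2, then infected at m.o.i. 0.01 in serum-free medium. One hour later, MEM Earle's with 1% final inactivated FCS added, with or without serial compound dilutions. Viability read by MTT after 3–4 days at 37 °C. EC50 is the concentration giving 50% protection from cytopathogenicity.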

[5] = Cytotoxicity against hamster BHK21 cells assessed as reduction in cell viability after 48 to 96 hrs by MTT assay; type: cell-based, Mesocricetus auratus, BHK-21; conditions: bhk-21
Outline: (§1)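 Mock-infected cells in maintenance medium, MDBK at 6 × 10^5 and BHK at 1 × 10^6 cells/mL initial density, with or without serial compound dilutions. Run in parallel with antiviral assays. Viability by MTT after 48–96 h at 37 °C, 5% CO2. CC50 = concentration reducing viability 50%.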

[6] = tested on: Coxsackievirus B2; test: Antiviral activity against Coxsackie virus type B2 virus infected in african green monkey Vero-76 cells after 3 days by plaque reduction assay; type: functional, organism-based; conditions: Enterovirus B, Vero 76, 72 h
Outline: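 Vero 76 cells seeded at 2 × 10^5 cells/well, grown overnight to confluence at 37 °C in 5% CO2, then infected at 50–100 PFU/well. Unadsorbed virus removed. Overlay of DMEM with 1% inactivated FCS and 0.75% methylcellulose, with or without serial compound dilutions. After 3 days at 37 °C, fixed and stained with crystal violet in PBS/50% ethanol; plaques counted. EC50 is the concentration reducing plaque number by 50%.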

[7] = tested on: Vero; test: Cytotoxicity against african green monkey Vero 76 cells by crystal violet staining; type: cell-based; conditions: chlorocebus sabaeus, vero
Outline: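 Mock-infected Vero 76 seeded at 4 × 10^5 cells/mL, run in parallel with plaque assays, with or without serial compound dilutions. Cell number of monolayers determined by crystal violet staining. CC50 = concentration reducing viable cell number 50%.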

[8] = tested on: Vaccinia virus; test: Antiviral activity against Vaccinia virus after 3 days by plaque reduction assay; type: functional, organism-based; conditions: Orthopoxvirus vaccinia
[9] = Cytotoxicity against MDBK cells after 48 to 96 hrs by MTT assay; type: cell-based, Bos taurus; conditions: cattle, mdbk; outline: as §1
[10] = tested on: Yellow fever virus; test: Antiviral activity against Yellow fever virus infected in BHK-21 cells assessed as inhibition of virus-induced cytopathicity after 3 to 4 days by MTT assay; type: functional, organism-based
[11] = tested on: Human immunodeficiency virus 1; test: Antiviral activity against HIV1 infected in human MT4 cells assessed as inhibition of virus-induced cytopathicity after 4 days by MTT assay; type: functional, organism-based
[12] = tested on: MT4; test: Cytotoxicity against human MT4 cells after 96 hrs by MTT assay; type: cell-based; conditions: mt4, 96 h
Outline: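 Exponentially growing mock-infected MT-4 seeded at 1 × 10^5 cells/mL in RPMI-1640 with 10% FCS, penicillin and streptomycin. Incubated with or without serial compound dilutions at 37 °C, 5% CO2. Viability by MTT after 96 h. CC50 = concentration reducing viability 50%.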

[13] = tested on: Human alphaherpesvirus 1; test: Antiviral activity against HSV1 infected in Vero-76 cells after 3 days by plaque reduction assay; type: functional, organism-based; conditions: Human alphaherpesvirus 1, Vero 76, 72 h

Compound	Activity [1]	EC50 [2] [µM]	EC50 [3] [µM]	EC50 [4] [µM]	CC50 [5] [µM]	EC50 [6] [µM]	CC50 [7] [µM]	Activity [8]	CC50 [9] [µM]	EC50 [10] [µM]	inhibition [11]	CC50 [12] [µM]	EC50 [13] [µM]
O=c1cccc2n1CC1CC2CN(/N=N/c2ccc(Cl)cc2)C1 (stereo not given)	inactive	> 55	> 55	> 85	85	> 55	55	inactive	97	> 85	inactive	46	> 55
c1ccc(/N=N/N2CCCC2)cc1	inactive	≥ 100	> 100	> 100	≥ 100	> 100	> 100	inactive	> 100	> 100	inactive	> 100	> 100
CN1CCN(/N=N/c2ccccc2)CC1	inactive	> 45	> 45	> 70	70	14	45	inactive	> 100	> 70	inactive	65	> 45
c1ccc(/N=N/N2CCN(c3ncccn3)CC2)cc1	inactive	> 65	> 65	> 100	> 100	10	65	inactive	> 100	> 100	inactive	90	> 65
COc1ccc(/N=N/N2CCCC2)cc1	inactive	> 90	> 90	> 100	≥ 100	> 90	90	inactive	60	> 100	inactive	68	> 90
Clc1ccc(/N=N/N2CCCCC2)cc1	inactive	> 100	> 100	> 100	> 100	> 100	> 100	inactive	> 100	> 100	inactive	> 100	> 100
O=[N+]([O-])c1cccc(/N=N/N2CCCC2)c1	inactive	8	30	> 42	42	> 80	80	inactive	> 100	> 42	inactive	66	> 80
Clc1ccc(/N=N/N2CCCC2)cc1Cl	inactive	20	25	> 50	50	> 58	58	inactive	70	> 50	inactive	75	> 58
Brc1cccc(/N=N/N2CCCC2)c1	inactive	> 100	> 100	> 100	> 100	> 100	≥ 100	inactive	> 100	> 100	inactive	> 100	> 100
O=[N+]([O-])c1ccc(/N=N/N2CCCC2)cc1	inactive	60	15	> 100	≥ 100	> 90	90	inactive	> 100	> 100	inactive	≥ 100	> 90
